Screening data (PubChem BioAssay)
Only a selection was taken, and hits are over-represented in it overall.
XBP1 UPR activ: adaptive UPR (XBP1) activation; CHO-XBP1 luciferase reporter, IRE1-XBP1 UPR activation, luminescence; percent of tunicamycin response, DMSO as zero; activation, % at 20 µM; 0.33% of 330,000 active; AID 463104;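 active = versus positive control, 20 µM dose yields 30% or more activation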;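 note: 100% = tunicamycin at 10 µg/mL and 0% = DMSO only wells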
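incubation = overnight seeding at 37 °C, 6 h compound treatment at 37 °C | assay system = CHO-XBP1 cells stably carrying IRE1-XBP1-driven luciferase reporter | input = 1000 cells per well | detection = luciferase luminescence | dosing = single point, 20 µM final compound, 1% DMSO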
V-ATPase pHluor: alters yeast V-ATPase proton transport; S. cerevisiae, pHLuorin cytosolic pH fluorescence; response, % at 10 µM; 0.37% of 350,000 active; in the data active = response mostly above about 7.3%, no sharp cut-off; inactive = mostly below about 5.4%; note: actives read high
CHOP UPR activ: apoptotic UPR (CHOP) activation | 0.34% of 330,000 active | CHO-CHOP luciferase reporter, luminescence; percent of tunicamycin response over DMSO baseline | activation, % at 10 µM;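 active = at 10 µM dose, activation of 40% or more, normalized to positive control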;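 note: 100% = tunicamycin at 10 µg/mL and 0% = DMSO alone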
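Test system: CHO-CHOP cells, stable luciferase reporter of PERK-eIF2a-CHOP signalling | Quantity: 500 CHO-CHOP cells per well | Buffer or medium: F12 plus 10% serum | Compound dosing: 10 µM single point, 0.5% DMSO | Schedule: 6 h compound treatment, 37 °C | Signal: Luciferase luminescence | Control set: Tunicamycin high control, DMSO low control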
CHOP inhibitor: blocks CHOP induction under ER stress | CHO-K1 CHOP-promoter luciferase, tunicamycin-induced, 15-18 h | inhibition, % at 10 µM | 3.8% of 220,000 active | AID 2732;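 active = compounds that reduced the stress-induced luciferase reporter signal by more than about 70% of percent inhibition, limit read from the data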;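 note: 0% = tunicamycin plus vehicle and 100% = wells without tunicamycin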
Tb MetRS inh: Trypanosoma brucei MetRS inhibition; purified T. brucei MetRS, ATP depletion, Kinase-Glo luminescence; inhibition, % at 11.9 µM; 0.4% of 360,000 active; AID 624268;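 active = inhibition above a per-plate cutoff of the control wells' mean inhibition plus 3 SD, cut at about 5.5% in these data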;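 note: 0% = DMSO wells median and 100% = median of wells with control inhibitor compound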
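Material: T. brucei methionyl-tRNA synthetase, purified; reagent: substrates ATP, L-methionine and bulk Escherichia coli tRNA; dosing: 11.9 µM single point; timing: 15 min plus 2 h at 25 °C; detection: luminescence of leftover ATP; evaluation: % inhibition; control set: DMSO-only wells as low control; replicates: singlicate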
V-ATPase pH SP: modulates yeast V-ATPase proton transport. shares compounds with V-ATPase pHluor. S. cerevisiae pHLuorin cytosolic pH. response, % at 10 µM. 2% of 980 active. AID 602197; in the data active = response above about 24%;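 note: plate controls were vehicle wells for no effect and positive control wells for full effect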
TbMetRS confirm: confirmation of Trypanosoma brucei MetRS inhibitors; T. brucei MetRS enzyme, luminescence (ATP depletion); shares compounds with Tb MetRS inh; inhibition, % at 11.9 µM; 93% of 1,400 active; in the data active = inhibition above about 7%
Jurkat cytotox: counter-screen for T. brucei MetRS inhibitors: Jurkat cell cytotoxicity; shares compounds with Tb MetRS inh; Jurkat cells viability, ATP luminescence; inhibition, % at 8.3 µM; 12% of 1,400 active; AID 624413; in the data active = inhibition above about 15%;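 note: 0% = vehicle and 100% = reference inhibitor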
TbMetRS FP orth: T. brucei MetRS inhibition, orthogonal assay; shares compounds with Tb MetRS inh; purified T. brucei MetRS, fluorescence polarization; inhibition, % at 11.9 µM; 44% of 1,400 active; AID 651607; in the data active = inhibition above about 17%;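 note: 0% = vehicle wells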
The depositor's hits bear a star; . = no result given.

SMILES	XBP1 UPR activ	V-ATPase pHluor	CHOP UPR activ	CHOP inhibitor	Tb MetRS inh	V-ATPase pH SP	others
O=C(O)CCc1ccc(-c2ccc(Br)cc2)n1-c1ccc(O)cc1	-1.0	11.6*	1.9	.	5.7*	-4.1	TbMetRS confirm=16.2*;Jurkat cytotox=-6.3;TbMetRS FP orth=7.0
COC(C(=O)Nc1c(F)cccc1F)c1ccccc1 (stereo not drawn)	1.2	10.3*	0.0	6.5	-0.2	-6.7
CCOCCCNC(=O)C(NC(=O)Cc1cccs1)c1ccc(OC)cc1 (stereo not drawn)	0.5	3.8	0.6	12.9	-0.9	.
CC[n+]1oc(-c2ccccc2)cc1C	-2.8	2.4	1.2	-24.2	-0.3	.
COc1ccc(OC)c(-n2c(SCC(=O)NCc3ccco3)nnc2-c2c[nH]c3ccccc23)c1	-3.2	12.4*	-0.2	10.7	9.5*	-1.6	TbMetRS confirm=21.5*;Jurkat cytotox=5.5;TbMetRS FP orth=11.6
O=C(Cn1c(CO)nc2ccccc21)Nc1cc(C(F)(F)F)ccc1N1CCOCC1	-2.4	4.1	-0.3	53.2	14.2*	.	TbMetRS confirm=26.4*;Jurkat cytotox=-1.7;TbMetRS FP orth=4.5
O=C(CN(CC1CCCO1)C(=O)CNS(=O)(=O)c1ccc(Cl)cc1)NCCc1ccccc1 (stereo not drawn)	-0.8	23.4*	-0.7	9.4	-1.4	0.2
Cc1ccccc1NC(=O)N(CCc1nc2ccccc2[nH]1)Cc1ccccc1	-7.8	11.5*	-1.7	11.3	7.0*	-0.5	TbMetRS confirm=13.8*;Jurkat cytotox=13.5;TbMetRS FP orth=4.1
Cc1cc2cc(CN(Cc3ccco3)C(=O)NCc3ccccc3)c(=O)[nH]c2cc1C	-4.0	-1.4	-2.7	43.8	0.2	.
NC(=O)Cn1ccc(O)c(Cc2ccc(Cl)cc2Cl)c1=O	-2.5	1.5	-1.8	.	24.5*	.	TbMetRS confirm=37.2*;Jurkat cytotox=-7.3;TbMetRS FP orth=19.8*
CCC(C)(C)n1nnnc1C(c1ccccc1)N1CCc2ccccc2C1 (stereo not drawn)	1.6	-3.1	-0.5	14.9	-0.8	.
CC(C)(C)S(=O)(=O)N1Cc2cc(CO)cc(CCO)c2[C@@H]1CCO	.	3.7	.	.	0.3	.
O=C(c1cccnc1)N1CCN(Cc2ccc3ccccc3c2)CC1	-5.3	10.0*	-0.3	.	-0.5	-0.1
COc1nc(Nc2cccc(F)c2)nc(OC)n1	4.7	1.4	0.9	.	-0.9	.
O=C(O)CSc1c(-c2ccccc2)c2cc(Cl)ccc2[nH]c1=O	-3.7	0.5	-1.8	-2.6	-0.2	.
Cc1cc(=O)oc2cc(OCC(=O)NC3CC(C)(C)NC(C)(C)C3)ccc12	-1.6	10.9*	3.9	.	0.2	-0.5
O=C(Cc1cccs1)NCCS(=O)(=O)N1CCN(c2ccccc2F)CC1	-3.5	0.3	1.0	.	-0.5	.
CCOC(=O)CC(=O)CSc1nnc2c(n1)[nH]c1ccccc12	2.5	-3.5	3.0	14.0	2.0	-0.9
COc1cccc(CNC(=O)C2CCN(S(=O)(=O)c3ccc(-n4cnnn4)cc3)CC2)c1	-4.6	6.3	9.3	.	-0.9	.
COC(=O)c1ccccc1NC(=O)CSc1nc2ccsc2c(=O)n1Cc1ccc(C(=O)O)cc1	.	-5.6	.	.	-0.1	.
O=C(CCCN1Cc2ccccc2C1)c1ccc(F)cc1	-1.9	3.4	0.5	-2.9	-0.5	-7.8
COc1cccc(NC(=S)NNC(=O)c2ccccc2OC(F)F)c1	0.0	9.4*	0.9	3.2	-0.5	8.7
O=C(N/N=C/c1ccc(Cl)cc1Cl)Nc1ccccc1	3.1	-3.9	3.8	59.2	-0.3	.
COc1cccc(NC(=O)C(OC(=O)/C=C/c2ccc3c(c2)OCO3)c2ccccc2)c1 (stereo not drawn)	-1.0	10.8*	1.8	32.8	-1.2	-0.3
CN(C)S(=O)(=O)c1ccc(NC(=O)Cn2nc(-c3ccc4c(c3)OCCO4)ccc2=O)cc1	.	-0.6	.	.	-0.5	.
SMILES	XBP1 UPR activ	V-ATPase pHluor	CHOP UPR activ	CHOP inhibitor	Tb MetRS inh	V-ATPase pH SP	others
COc1ccc(-c2ccc3c(c2)S(=O)(=O)c2cccc(C(=O)NC[C@@H]4CCCO4)c2C3=O)cc1OC	0.2	-0.1	1.3	.	-0.1	.
CCc1noc(C)c1C(=O)N(Cc1ccccc1)c1c(N)n(CCOC)c(=O)[nH]c1=O	-2.5	-4.2	0.1	.	-0.1	.
Cn1c(SCC(=O)c2ccc(O)c(O)c2)nnc1-c1ccccc1	0.5	1.8	0.8	.	1.3	.
COc1ccc(S(=O)(=O)Nc2c(C)cccc2C)cc1-n1cnnn1	-0.9	-2.9	-0.2	.	5.9*	.	TbMetRS confirm=2.6;Jurkat cytotox=-6.0;TbMetRS FP orth=0.9
CCN(CC)S(=O)(=O)c1ccc(-n2cnc3cc(C)c(C)cc32)nc1	-0.3	1.6	3.9	.	-0.3	.
CC(=O)c1cccc(NC(=O)N[C@@H](CC(C)C)C(=O)O)c1	-0.9	-4.0	-1.2	1.4	-1.0	.
Cc1ccccc1OC(C)c1nc(-c2ccccc2)no1 (stereo not drawn)	8.7	3.6	4.8	32.3	-0.9	.
O=C(CNS(=O)(=O)c1ccc([N+](=O)[O-])cc1)N/N=C/c1ccc(O)cc1O	-7.2	-1.6	-1.3	.	15.5*	.	TbMetRS confirm=36.2*;Jurkat cytotox=46.1*;TbMetRS FP orth=22.0*
O=C(CCNC(=O)c1ccccc1)NNC(=O)COc1ccccc1Cl	-1.4	8.2*	1.6	.	0.4	-0.1
CSc1nc(SCc2ccccc2)[nH]c(=O)n1	.	0.1	.	.	-0.5	.
O=C(Nc1ccc2c(c1)OCO2)C1Cc2c(-c3ccccc3Oc3ccccc3)ccnc2O1 (stereo not drawn)	.	.	.	.	-0.3	.
O=C(C1CCN(c2nc(-c3ccccc3)nc3c2CCC3)CC1)N1CCC(O)CC1	-0.7	11.3*	2.3	.	-0.5	-0.8
COc1ccc(C=C2SC(=O)NC2=O)cc1OC	.	-2.0	.	.	-0.1	.
O=C(Cn1cc(C(=O)c2cccs2)c2ccccc21)NCc1ccc2c(c1)OCO2	-2.4	1.7	1.3	37.1	21.1*	.	TbMetRS confirm=35.0*;Jurkat cytotox=4.5;TbMetRS FP orth=15.8
C/C(=N\Nc1nc2ccccc2[nH]1)c1ccc2c(c1)OCO2	29.8	-0.8	5.8	0.7	7.3*	.	TbMetRS confirm=8.8*;Jurkat cytotox=0.1;TbMetRS FP orth=18.2*
COC(=O)c1ccc(NC(=O)c2snnc2-c2ccccc2)cc1	-3.1	8.2*	0.9	-8.4	0.0	2.1
COCCN(Cc1ccccc1)C(=O)c1c(C)nn(-c2ccccc2)c1C	-0.2	9.2*	1.3	-13.9	-0.1	-0.2
Cc1[nH]c(C)c(S(=O)(=O)N(Cc2ccccc2)C(C)(C)C)c1C(=O)N1CCCC1	-1.9	10.1*	0.2	.	-0.2	2.9
COc1ccc(-c2ccc(NCCN3CCOCC3)nn2)cc1OC	-3.8	0.2	0.1	.	-0.8	.
CC(=O)c1ccc(NC(=S)NC(=O)/C=C/c2ccccc2)cc1	2.5	-0.7	7.9	.	1.6	.
